Source: ChEMBL document CHEMBL3734648, “The synthesis of indolo[2,3-b]quinoline derivatives with a guanidine group: highly selective cytotoxic agents” (Eur J Med Chem, 2015)
pEC50, pIC50: −log10 of the molar value. Activity calls are given as the source filed them. The calls are words filed in the database; no cut-off is given here.

How the values were obtained:
BALB/3T3 = test: Cytotoxicity against mouse BALB/3T3 cells assessed as cell viability after 1 hr by sulforhodamine B assay; type: cell-based; conditions: BALB/3T3, 1 h
MCF7 [1] = test: Antiproliferative activity against human MCF7 cells after 72 hrs by sulforhodamine B assay; type: functional, cell-based; conditions: MCF7, 72 h
A549 [2] = test: Antiproliferative activity against human A549 cells after 72 hrs by sulforhodamine B assay; type: functional, cell-based; conditions: A549, 72 h
KB [3] = test: Antiproliferative activity against human KB cells after 72 hrs by sulforhodamine B assay; type: functional, cell-based
LoVo = test: Antiproliferative activity against human LoVo cells after 72 hrs by sulforhodamine B assay; type: functional, cell-based
KB [4] = test: Induction of apoptosis in human KB cells assessed as induction of caspase-3/7 activity at 1 uM after 72 hrs by Ac-DEVD-ACC-based fluorescence assay relative to control; type: functional
In short: (§1)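 KB cells treated for 72 h at 1.0 or 0.5. Caspase-3/7 activity measured by an enzymatic assay, normalized to protein content and expressed relative to untreated control. Significance versus control at p ≤ 0.05.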

KB [5] = test: Induction of apoptosis in human KB cells assessed as apoptotic cells at 0.5 uM after 72 hrs by Annexin V/propidium iodide staining-based flow cytometry (reference value: 4.8 +/- 2.4 %); type: functional
In short: (§2)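 Apoptosis and necrosis in KB cells after 72 h exposure at 1.0 or 0.5. Staining with annexin V (AV) and propidium iodide (PI). Cells scored as live (AV−/PI−), apoptotic (AV+/PI−) or necrotic (AV+/PI+). Values as mean ± SD, compared with control cells at p ≤ 0.05.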

KB [6] = test: Induction of cell cycle arrest in human KB cells assessed as accumulation at G0/G1 phase at 1 uM after 72 hrs by propidium iodide staining based flow cytometry (reference value: 53.2 +/- 5.8%); type: functional
In short: (§3)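 KB cells exposed for 72 h at […]. Cell-cycle phase distribution (G0/G1, S, G2/M) given as mean ± SD from independent experiments. Treated cells compared with control cells by Mann–Whitney U test, significance at p ≤ 0.05.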

KB [7] = test: Induction of cell cycle arrest in human KB cells assessed as accumulation at S phase at 0.25 uM after 72 hrs by propidium iodide staining based flow cytometry (reference value: 32.1 +/- 5.4%); type: functional; in short: as §3
KB [8] = test: Induction of cell cycle arrest in human KB cells assessed as accumulation at G2/M phase at 1 uM after 72 hrs by propidium iodide staining based flow cytometry (reference value: 14.7 +/- 1.1 %); type: functional; in short: as §3
KB [9] = test: Induction of apoptosis in human KB cells assessed as live cells at 1 uM after 72 hrs by Annexin V/propidium iodide staining-based flow cytometry (reference value: 91.3 +/- 3.1 %); type: functional; in short: as §2
KB [10] = test: Induction of apoptosis in human KB cells assessed as live cells at 0.5 uM after 72 hrs by Annexin V/propidium iodide staining-based flow cytometry (reference value: 91.3 +/- 3.1 %); type: functional; in short: as §2
KB [11] = test: Induction of cell cycle arrest in human KB cells assessed as accumulation at G2/M phase at 0.25 uM after 72 hrs by propidium iodide staining based flow cytometry (reference value: 14.7 +/- 1.1 %); type: functional; in short: as §3
KB [12] = test: Induction of cell cycle arrest in human KB cells assessed as accumulation at G0/G1 phase at 0.25 uM after 72 hrs by propidium iodide staining based flow cytometry (reference value: 53.2 +/- 5.8%); type: functional; in short: as §3
KB [13] = test: Induction of mitochondrial membrane potential loss in human KB cells at 0.5 to 1 uM after 72 hrs by JC-1 staining based flow cytometric analysis; type: functional
In short: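 Mitochondrial membrane potential of KB cells read after 72 h exposure at 1.0 and 0.5. Fraction of cells with reduced potential compared with control cells, significance at p ≤ 0.05.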

KB [14] = test: Induction of cell cycle arrest in human KB cells assessed as accumulation at G0/G1 phase at 0.5 uM after 72 hrs by propidium iodide staining based flow cytometry (reference value: 53.2 +/- 5.8%); type: functional; in short: as §3
KB [15] = test: Induction of cell cycle arrest in human KB cells assessed as accumulation at S phase at 1 uM after 72 hrs by propidium iodide staining based flow cytometry (reference value: 32.1 +/- 5.4%); type: functional; in short: as §3
KB [16] = test: Induction of cell cycle arrest in human KB cells assessed as accumulation at S phase at 0.5 uM after 72 hrs by propidium iodide staining based flow cytometry (reference value: 32.1 +/- 5.4%); type: functional; in short: as §3
KB [17] = test: Induction of cell cycle arrest in human KB cells assessed as accumulation at G2/M phase at 0.5 uM after 72 hrs by propidium iodide staining based flow cytometry (reference value: 14.7 +/- 1.1 %); type: functional; in short: as §3
KB [18] = test: Induction of apoptosis in human KB cells assessed as necrotic cells at 0.5 uM after 72 hrs by Annexin V/propidium iodide staining-based flow cytometry (reference value: 3.9 +/- 0.8 %); type: functional; in short: as §2
KB [19] = test: Induction of apoptosis in human KB cells assessed as apoptotic cells at 1 uM after 72 hrs by Annexin V/propidium iodide staining-based flow cytometry (reference value: 4.8 +/- 2.4 %); type: functional; in short: as §2
KB [20] = test: Induction of apoptosis in human KB cells assessed as necrotic cells at 1 uM after 72 hrs by Annexin V/propidium iodide staining-based flow cytometry (reference value: 3.9 +/- 0.8 %); type: functional; in short: as §2
[21] = Induction of DNA intercalation (unknown origin) after 24 hrs by methyl green dye displacement assay
In short: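 Compound displaces methyl green from a DNA/methyl green complex. IC50 is the concentration giving a 50% decrease in the initial absorbance of the DNA/methyl green solution. Mean ± SD, n = 3–5.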

Candida albicans = test: Inhibition of biofilm formation of Candida albicans assessed as reduction in cell viability of biofilm after 24 hrs by XTT staining based spectrophotometry; type: functional; conditions: read-out: ED50 (the source's name)
In short: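 Candida albicans biofilms grown in vitro in 96-well plates, then exposed to compounds, and biofilm cell viability determined. ED50 reported as mean ± SD, n = 3.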

[22] = Hemolytic activity in human RBC after 30 mins by spectrophotometry; type: ADME, cell-based, Erythrocyte; conditions: for Activity: erythrocyte, 0.5 h; for HC50 at 0.5 h: human red blood cells
In short: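 Human red blood cells incubated with compound over 10^-6 to 5×10^-4 M for 30 min at 37 °C. HC50 taken as the concentration lysing 50% of cells. Mean ± SD of three individual determinations.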

[23] = tested on: erythrocytes (Homo sapiens); test: Hemolytic activity in human erythrocytes after 30 mins by spectrophotometry
A549 [24] = test: Selectivity index, ratio of IC50 for mouse BALB/3T3 cells to IC50 for human A549 cells; type: functional
MCF7 [25] = test: Selectivity index, ratio of IC50 for mouse BALB/3T3 cells to IC50 for human MCF7 cells; type: functional
KB [26] = test: Induction of apoptosis in human KB cells assessed as induction of caspase-3/7 activity at 0.5 uM after 72 hrs by Ac-DEVD-ACC-based fluorescence assay; type: functional, cell-based; in short: as §1

Row | Structure (SMILES) | pIC50 (BALB/3T3) | pIC50 (MCF7 [1]) | pIC50 (A549 [2]) | pIC50 (KB [3]) | pIC50 (LoVo) | pIC50 [21] | pEC50 (Candida albicans) | also measured
1 | Cc1c2c3cc(NC(=O)[C@@H]4CCCN4C(=N)N)ccc3nc-2n(C)c2ccccc12 | 4.50 | 5.11 | 4.96 | 4.81 | 5.11 | – | – | –
2 | Cc1c2ccccc2nc2c1c1cc(NC(=N)N)ccc1n2CCN(C)C.Cl.Cl.Cl.Cl | 4.52 | 6.09 | 5.49 | 6.06 | 5.03 | 4.00 | 3.54 | fold change (FC) (KB [4]): 2; Activity (KB [5]): 32.5%; Activity (KB [6]): 33.4%; Activity (KB [7]): 31.1%; Activity (KB [8]): 19.6%; Activity (KB [9]): 68.1%; Activity (KB [10]): 61.5%; Activity (KB [11]): 17.3%; Activity (KB [12]): 51.6%; Activity (KB [13]): 11%; Activity (KB [14]): 43.8%; Activity (KB [15]): 46.9%; Activity (KB [16]): 31.6%; Activity (KB [17]): 24.6%; Activity (KB [18]): 5.9%; Activity (KB [19]): 24.4%; Activity (KB [20]): 7.5%
3 | Cc1c2ccccc2nc2c1c1cc(NC(=O)CN)ccc1n2CCN(C)C.Cl.Cl.Cl | 6.21 | 6.12 | 6.13 | 5.95 | 7.05 | 4.10 | 4.13 | Activity [22]: Dose-dependent effect; HC50 at 0.5 h [22]: 80.3 µM
4 | Cc1c2ccccc2nc2c1c1cc(NC(=O)[C@@H]3CCCN3C(=N)N)ccc1n2CCN(C)C | 4.87 | 5.69 | 5.21 | 5.13 | 5.08 | – | – | –
5 | CCOc1ccc(-c2nc3ccc(-c4nc5ccc(N6CCN(C)CC6)cc5[nH]4)cc3[nH]2)cc1 | – | – | – | – | – | 4.92 | – | –
6 | Cc1c2ccccc2nc2c1c1cc(N)ccc1n2CCN(C)C | 6.25 | 6.48 | 6.06 | 6.07 | 7.11 | 3.90 | 4.47 | –
7 | Cc1c2ccccc2nc2c1c1cc(NC(=O)[C@@H]3CCCN3)ccc1n2CCN(C)C | 6.44 | 6.49 | 6.57 | 6.42 | 7.22 | 4.37 | 4.59 | –
8 | Cc1c2c3ccccc3nc-2n(C)c2ccccc12 | – | – | – | – | – | 3.44 | – | HC50 at 0.5 h [23]: 120 µM
9 | Cc1c2c3cc(NC(=O)CNC(=N)N)ccc3nc-2n(C)c2ccccc12.Cl.Cl.Cl | 5.35 | 5.32 | 5.74 | 5.41 | 6.08 | 4.39 | 5.38 | Activity [22]: Dose-dependent effect; HC50 at 0.5 h [22]: 192 µM
10 | Cc1c2ccccc2nc2c1c1cc(NC(=O)CNC(=N)N)ccc1n2CCN(C)C | 5.45 | 5.64 | 5.71 | 5.91 | 6.09 | – | – | –
11 | Cc1c2c3cc(NC(=N)N)ccc3nc-2n(C)c2ccccc12.Cl.Cl | 4.18 | 7.22 | 6.85 | 6.06 | 4.11 | 4.15 | 3.71 | fold change (FC) (KB [4]): 5; Activity (KB [5]): 43.7%; Activity (KB [6]): 32.8%; Ratio IC50 (A549 [24]): 600; Activity (KB [7]): 35.3%; Activity (KB [8]): 18.6%; Ratio IC50 (MCF7 [25]): 600; Activity (KB [9]): 62.1%; Activity (KB [26]): Active; Activity (KB [10]): 41.1%; Activity (KB [11]): 25.3%; Activity (KB [12]): 39.5%; Activity (KB [13]): 11%; Activity (KB [14]): 29.2%; Activity (KB [15]): 48.6%; Activity (KB [16]): 39.8%; Activity (KB [17]): 31%; Activity (KB [18]): 8.2%; Activity (KB [19]): 25.7%; Activity (KB [20]): 12.2%
12 | Cc1c2c3cc(N)ccc3nc-2n(C)c2ccccc12 | 6.27 | 6.28 | 6.80 | 6.14 | 7.15 | 3.82 | 4.39 | –
